These results are taken from publication PMC4739781 (Journal of materials chemistry. B, Materials for biology …, 2015).

Read-outs that look alike come from different tables or passages of the source.

Data set [1] concerns A549 human lung adenocarcinoma cells. The data set is described as follows: A549 cell cytotoxicity in the dark and after irradiation. It is filed as cell-based. As to conditions: for Phototoxicity Index, PI: ratio of the dark and light A549 EC50 values. In short, it runs like this: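 A549 cells kept in DMEM with 10% FBS and 1% pen-strep at 37 °C, 5% CO2, below 70% confluence. Seeded at 1,500 cells/well in opti-MEM with 1% serum supreme and 1% pen-strep, then held 6 hrs. Free or CNA-loaded complex was added (0–300 μM or 0–20 μM) in the dark for 18 h. Cells were then irradiated (410 W projector, λ>400 nm filter, 30 sec pulses with 30 sec gaps, 5 min total) or kept dark, and held 72 hrs. Resazurin 73.3 μM for 4 hrs; fluorescence ex 560/em 590 nm; triplicate. PI is dark EC50 over light EC50.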

The nature of data set [2]: log P by shake flask method. It is filed as physicochemical. To be noted: Dark (protected from light). In short, it runs like this:
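Shake flask method in triplicate, using n-octanol and diH2O mutually pre-saturated (4:1 mixtures, 24 hrs). Protected from light, complex at 200 μM (100 μM for the less water-soluble one) in diH2O was mixed 1:1 with n-octanol (1 mL total). Samples were shaken 10 min and centrifuged at 17,000 × g for 30 sec. Both phases were read by absorbance at the MLCT peak. Photoactivated samples were first irradiated 30 min (20 J/cm², λ>400 nm filter).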

The nature of data set [3]: Ru complex release from PEG-ASP CNAs by dialysis under sink conditions. It is filed as physicochemical. As to conditions: for Release (%) in the primary phase: two-phase fit. In short, it runs like this: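 Triplicate dialysis under sink conditions. Loaded CNAs at 100 μg/mL complex in diH2O, either irradiated 3 hrs (200 W, λ>400 nm, 120 J/cm²) or kept dark, in 10,000 MWCO cassettes. Dialysed at 37 °C in the dark against 5 L PBS or 10 mM phosphate buffer without NaCl (pH 6.0 or 7.4). Free complex served as control. Cassette contents were sampled over 0–48 hrs and read by MLCT-peak absorbance. Data were fitted by one-phase exponential regression, or two-phase where that fit better.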

The nature of data set [4]: Ru complex photoactivation. In kind it is physicochemical. To be noted: after 30 min irradiation (200 W, λ>400 nm). In short, it runs like this: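 Free or CNA-loaded complex in PBS, in a 1 cm quartz cuvette 18 in from a 200 W projector with λ>400 nm cutoff filter. UV/Vis absorbance change was recorded over irradiation time. Photoactivation t1/2 (time for half the spectral change) was obtained by non-linear exponential regression.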

The target of another data set is pUC19 plasmid DNA. The data set is described as follows: DNA agarose gel electrophoresis. It is filed as biochemical.
The next data set relates to A549 cells. The data set is described as follows: A549 cytotoxicity with exposure limited to 8 hrs, wash, then irradiation. It is filed as cell-based, human. As to conditions: irradiation λ>400 nm, 72 hrs. In short, it runs like this:
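Free or CNA-entrapped complex was incubated with A549 cells for 8 hrs. Extracellular compound was washed off with fresh media. Cells were irradiated (λ>400 nm), incubated 72 hrs, and viability was read as in the standard assay: 73.3 μM resazurin for 4 hrs, fluorescence ex 560/em 590 nm.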

Data set [5] in a line: Ru complex loading in PEG-ASP CNAs by UV/Vis absorption at MLCT peak. In kind it is physicochemical. As to conditions: maximum theoretical loading 25 wt %. In short, it runs like this: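 PEG-ASP(Na⁺) CNAs and Ru complex (theoretical maximum loading 25%) were dissolved in anhydrous DMSO and incubated overnight at room temperature, protected from light. Unbound complex was removed by dialysis (6,000–8,000 MWCO) against diH2O, changed twice daily for 3 days. The product was lyophilized. Loading was quantified by UV/Vis absorbance at each complex's MLCT peak.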

For data set [6] the following is noted: air-equilibrated D2O at room temperature; cited from earlier work.
Setting [7] is: read-out: EC50 Dark, A549, protected from light, 72 hrs.
Setting [8] is: read-out: EC50 Light, A549, 5 min light irradiation (λ>400 nm), 72 hrs.

For the compound `N.N.[Cl][Pt][Cl]` [cisplatin, reference compound], the “Phototoxicity Index, PI” value in data set [1] turned out to be 1. Moreover, the EC50 in data set [1] (setting [7]) and in data set [1] (setting [8]) was 2500 ± 600 nM throughout.
For the compound `[Cl-].[Cl-].[Ru+2].c1ccc(-c2ccnc3c2ccc2c(-c4ccccc4)ccnc23)cc1.c1ccc(-c2ccnc3c2ccc2c(-c4ccccc4)ccnc23)cc1.c1ccc(-c2ccnc3c2ccc2c(-c4ccccc4)ccnc23)cc1` [compound 3, [Ru(dip)3]Cl2], in data set [2], the “log P” value came out at 1.80 ± 0.02. In addition, in data set [3] (Dark, PBS (100 mM NaCl), pH 7.4, 37 °C), the “Release (%) from PEG-ASP CNAs” value is 37.0%. Also, the “Release (%) from PEG-ASP CNAs (total)” value came out at 46.4% in data set [3] (Dark, phosphate buffer 0 mM NaCl, pH 6.0, 37 °C) and 51.9% in data set [3] (Dark, phosphate buffer 0 mM NaCl, pH 7.4, 37 °C). The “Release (%) in the primary phase” value in data set [3] (Dark, phosphate buffer 0 mM NaCl, pH 6.0) is recorded as 45.0%; in data set [3] (Dark, phosphate buffer 0 mM NaCl, pH 7.4) it was 45.2%. Besides, in data set [3] (after 18 hrs, dark), the “amount released from PEG-ASP CNAs after 18 hrs” value is listed as “approximately 20%”. Further, in data set [4], the “photo-stability: change of UV/Vis absorbance spectrum” value was “did not change”. In addition, the EC50 on pUC19 plasmid DNA (read-out: DNA interaction EC50 (DNA precipitation), protected from light, 40 μg/mL pUC19, 10 mM PB pH 7.4) is 31300 to 62500 nM; on pUC19 plasmid DNA (read-out: DNA interaction EC50 (single strand DNA breaks), after photoactivation (40 J/cm^2, λ>400 nm), 40 μg/mL pUC19), 15600 to 31300 nM; in data set [1] (setting [7]), 600 ± 1100 nM; in data set [1] (setting [8]), 100 nM. Besides, the “Phototoxicity Index, PI” value in data set [1] was >6. In addition, in the data set with A549 cells, the “potency when cells were washed after an 8 hr exposure time” value is on record as “remained potent”. Further, in data set [5], the “loading efficiency in PEG-ASP CNAs” value is reported as 88%. Besides, the “weight % of Ru complex in loaded PEG-ASP CNAs” value in data set [5] is given as 22 wt %. For the same compound, in data set [6], the “singlet oxygen generation ΦΔ” value was 0.42.
With `Cc1cccc(-c2cccc(C)n2)n1` [dmbpy, 6,6′-dimethyl-2,2′-bipyridine], in data set [1] (Homo sapiens, A549, read-out: EC50 (ejected ligand cytotoxicity)), the concentration giving a half-maximal response (EC50) is 80000 nM.
`O.O.[Cl-].[Cl-].[Ru+2].c1ccc(-c2ccccn2)nc1.c1ccc(-c2ccccn2)nc1` [photoactivated 1, [Ru(bpy)2(H2O)2]Cl2]: the “Release (%) from PEG-ASP CNAs” value in data set [3] (Photoactivated, PBS (100 mM NaCl), pH 7.4, 37 °C) came to 77.7%; in data set [3] (Photoactivated, phosphate buffer 0 mM NaCl, pH 7.4, 37 °C), 65.8%.
